In ChEMBL document CHEMBL1126878, “4,5-Dihydro-1-phenyl-1H-2,4-benzodiazepines: novel antiarrhythmic agents” (J Med Chem, 1993):

Key:
[1] = tested on: Cavia porcellus; test: Effective dose in vivo for cardiac refractoriness (ERP) using paced guinea pig model; assay type: functional
Summary of the method: (§1)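 Guinea pig paced in vivo model. Hemodynamics recorded in normal sinus rhythm; ERP measured during brief pacing at baseline and 10 min after dosing. Bolus of 1 mL/kg via left ventricular catheter for doses <10 mg/kg; higher doses infused over 1 min. Cumulative dosing every 15 min up to the maximally tolerated dose (dP/dt reduced >50%). ED20 (ERP +20 ms) and dP/dt20 (20% drop in LV pressure-rise rate) derived by linear regression of individual dose-response curves.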

[2] = tested on: Canis familiaris; test: Minimal effective dose that resulted in significant reduction in PVC frequency in conscious dogs by po administration after 24 hours of coronary artery ligation; assay type: functional; settings: Canis lupus familiaris, read-out: MED
Summary of the method: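 Dogs (8.0–19.1 kg) underwent LAD occlusion under halothane anesthesia with Holter electrodes. 24 h after occlusion, animals with PVCs exceeding 50% of heart rate were dosed orally by gavage with agent in water (n = 4 per group). Holter recorded 1 h before and 12–24 h after dosing.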

[3] = target: Sodium channel protein type 5 subunit alpha (cardiac sodium channel) (Rattus norvegicus, UniProt P15389); test: in vitro; settings: sodium channel from cardiac myocytes, probe [3H]batrachotoxin ([3H]BTX)
[4] = tested on: Cavia porcellus; test: In vivo index of cardiac contractility using paced guinea pig model; assay type: functional; summary of the method: as §1
[5] = tested on: Felis catus; test: Ventricular fribrillation threshold (VFT) after iv administration to anesthetized, acutely infarcted cats at 1 mg/kg; assay type: functional, Heart
Summary of the method: (§2)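 Anesthetized cats given a slow iv bolus, with single-stage LAD occlusion 10 min later. Stimulating current raised until fibrillation; three baseline sequences about 15 min apart. Pacing repeated every 15 min for 2 h after occlusion, then every 30 min, for 5 h in total. Values are the mean maximum change over 5 h in VFT (mamps) or ERP (ms); cardioversion at 14–50 J.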

[6] = tested on: Cavia porcellus; test: Minimal effective dose that resulted in significant delay in the onset of arrhythmias in guinea pig with iv administration of aconitine hydrochloride; assay type: functional; settings: read-out: MED
Summary of the method: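 Guinea pigs (n = 6 per dose, parallel groups) received agent or saline iv (1 mL/kg) 10 min before a lethal aconitine hydrochloride challenge (34 μg/kg iv). Times to first PVC, sustained VT and VF (>15 s) were recorded and compared with concurrent controls by one-way ANOVA. MED taken from an ascending semilogarithmic dose escalation as the dose giving significant delay in arrhythmia onset.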

[7] = tested on: Felis catus; test: Effective refractory period (ERP) after iv administration to anesthetized, acutely infarcted cats at 1 mg/kg; assay type: functional; summary of the method: as §2
[8] = tested on: Felis catus; test: Effective refractory period (ERP) after iv administration to anesthetized, acutely infarcted cats at x mg/kg; assay type: functional; summary of the method: as §2
[9] = tested on: Felis catus; test: Ventricular fribrillation threshold (VFT) after iv administration to anesthetized, acutely infarcted cats at 3 mg/kg; assay type: functional, Heart; summary of the method: as §2
[10] = tested on: Felis catus; test: Ventricular fribrillation threshold (VFT) after iv administration to anesthetized, acutely infarcted cats at 0.3 mg/kg; assay type: functional, Heart; summary of the method: as §2
[11] = tested on: Felis catus; test: Effective refractory period (ERP) after iv administration to anesthetized, acutely infarcted cats at 0.3 mg/kg; assay type: functional; summary of the method: as §2
[12] = tested on: Felis catus; test: Ventricular fribrillation threshold (VFT) after iv administration to anesthetized, acutely infarcted cats at 5 mg/kg; assay type: functional, Heart
Summary of the method: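 Anesthetized cats received a slow iv bolus of test agent, followed 10 min later by single-stage LAD occlusion. Before dosing, VFT was measured three times about 15 min apart as baseline, raising the stimulating current until fibrillation was induced. After occlusion, pacing was repeated every 15 min for 2 h, then every 30 min, to 5 h. The value is the mean maximum VFT change (mamps) over 5 h.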

[13] = tested on: Felis catus; test: Effective refractory period (ERP) after iv administration to anesthetized, acutely infarcted cats at 0.03 mg/kg; assay type: functional; summary of the method: as §2
[14] = tested on: Felis catus; test: Ventricular fribrillation threshold (VFT) after iv administration to anesthetized, acutely infarcted cats at 0.03 mg/kg; assay type: functional, Heart; summary of the method: as §2
[15] = tested on: Felis catus; test: Effective refractory period (ERP) after iv administration to anesthetized, acutely infarcted cats at 3 mg/kg; assay type: functional; summary of the method: as §2

Sodium channel protein type 5 subunit alpha (cardiac sodium channel), sequence (P15389 whole entry): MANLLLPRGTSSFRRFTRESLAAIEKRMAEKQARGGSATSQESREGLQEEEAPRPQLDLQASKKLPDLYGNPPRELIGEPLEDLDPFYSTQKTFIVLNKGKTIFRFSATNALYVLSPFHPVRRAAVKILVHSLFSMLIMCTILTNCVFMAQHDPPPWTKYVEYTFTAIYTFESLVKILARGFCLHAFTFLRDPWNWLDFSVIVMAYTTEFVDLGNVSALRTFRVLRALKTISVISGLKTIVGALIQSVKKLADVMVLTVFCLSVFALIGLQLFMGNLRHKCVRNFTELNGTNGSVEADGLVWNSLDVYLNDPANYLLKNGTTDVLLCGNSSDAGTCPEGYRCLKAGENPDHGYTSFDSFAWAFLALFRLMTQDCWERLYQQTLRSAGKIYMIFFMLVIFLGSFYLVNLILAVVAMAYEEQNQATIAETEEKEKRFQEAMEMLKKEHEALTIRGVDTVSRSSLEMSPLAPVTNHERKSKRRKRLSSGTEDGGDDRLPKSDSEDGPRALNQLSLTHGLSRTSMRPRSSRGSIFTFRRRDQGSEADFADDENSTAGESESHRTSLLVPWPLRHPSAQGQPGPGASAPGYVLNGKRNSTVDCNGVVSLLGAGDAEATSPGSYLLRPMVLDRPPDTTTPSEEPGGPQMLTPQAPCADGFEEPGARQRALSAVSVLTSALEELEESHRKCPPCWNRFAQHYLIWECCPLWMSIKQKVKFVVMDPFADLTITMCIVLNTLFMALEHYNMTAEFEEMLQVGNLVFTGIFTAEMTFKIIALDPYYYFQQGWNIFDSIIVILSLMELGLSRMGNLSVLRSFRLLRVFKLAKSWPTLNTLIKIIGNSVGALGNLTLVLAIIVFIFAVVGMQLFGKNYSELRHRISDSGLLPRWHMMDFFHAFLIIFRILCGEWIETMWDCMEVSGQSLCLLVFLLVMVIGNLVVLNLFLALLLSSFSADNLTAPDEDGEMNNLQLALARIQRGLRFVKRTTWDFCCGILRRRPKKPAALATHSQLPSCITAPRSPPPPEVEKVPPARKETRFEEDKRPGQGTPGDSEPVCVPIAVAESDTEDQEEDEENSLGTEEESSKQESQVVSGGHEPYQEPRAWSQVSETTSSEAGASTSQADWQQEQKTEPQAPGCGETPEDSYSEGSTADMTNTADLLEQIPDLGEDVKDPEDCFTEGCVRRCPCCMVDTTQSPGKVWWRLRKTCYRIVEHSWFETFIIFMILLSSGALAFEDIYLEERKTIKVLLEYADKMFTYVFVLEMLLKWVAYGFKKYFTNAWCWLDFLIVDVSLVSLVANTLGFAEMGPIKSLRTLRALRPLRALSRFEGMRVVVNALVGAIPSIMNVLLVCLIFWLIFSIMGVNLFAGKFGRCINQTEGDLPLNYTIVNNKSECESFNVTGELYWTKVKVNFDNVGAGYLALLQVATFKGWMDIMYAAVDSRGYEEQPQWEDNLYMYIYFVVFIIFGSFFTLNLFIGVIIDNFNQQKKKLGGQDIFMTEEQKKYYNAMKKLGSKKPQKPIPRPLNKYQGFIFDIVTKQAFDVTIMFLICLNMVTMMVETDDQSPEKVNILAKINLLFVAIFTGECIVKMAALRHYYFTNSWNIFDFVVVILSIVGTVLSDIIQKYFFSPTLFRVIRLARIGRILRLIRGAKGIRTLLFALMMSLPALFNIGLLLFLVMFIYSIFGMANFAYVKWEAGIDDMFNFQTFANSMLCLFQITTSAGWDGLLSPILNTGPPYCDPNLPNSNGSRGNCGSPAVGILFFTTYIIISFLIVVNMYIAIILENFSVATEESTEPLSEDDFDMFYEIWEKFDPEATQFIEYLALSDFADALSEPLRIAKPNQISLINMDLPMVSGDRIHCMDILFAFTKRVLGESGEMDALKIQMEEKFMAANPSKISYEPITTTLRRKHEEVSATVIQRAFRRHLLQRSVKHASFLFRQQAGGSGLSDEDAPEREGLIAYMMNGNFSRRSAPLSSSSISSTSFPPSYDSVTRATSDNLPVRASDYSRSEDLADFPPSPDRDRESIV

| Compound | ED20 [1] | minimal effective dose [2] | inhibition at 10 µM [3] | dP/dt20 [4] | VFT [5] | minimal effective dose [6] | ERP [7] | ERP [8] | VFT [9] | VFT [10] | ERP [11] | VFT [12] | ERP [13] | VFT [14] | ERP [15] |
| --- | --- | --- | --- | --- | --- | --- | --- | --- | --- | --- | --- | --- | --- | --- | --- |
| CCC1=NC(c2ccccc2)c2ccccc2CN1C.Cl (centres undefined) | 0.6 mg/kg | 10 mg/kg | 50% | 0.8 mg/kg | 84 mA | 3 mg/kg | 13 ms |  |  |  |  |  |  |  |  |
| CN1Cc2ccccc2C(c2ccccc2)N=C1CCc1ccccc1.Cl (centres undefined) | 0.04 mg/kg | 3 mg/kg |  | 0.02 mg/kg | 95 mA | < 3 mg/kg | 61 ms |  |  |  |  |  |  |  |  |
| CCC1=NC(C)(c2ccccc2)c2ccccc2CN1C.O=C(O)/C=C/C(=O)O (centres undefined) | 0.7 mg/kg | 10 mg/kg | 60% | 1.2 mg/kg |  | < 3 mg/kg |  | 78 ms | 81 mA |  |  |  |  |  |  |
| CCC1=N[C@H](c2ccccc2)c2ccccc2CN1C.Cl | 0.3 mg/kg | 10 mg/kg | 42% | 0.3 mg/kg |  | 3 mg/kg |  |  |  | 63 mA | 16 ms |  |  |  |  |
| CN1Cc2ccccc2[C@H](c2ccccc2)N=C1CCc1ccccc1.Cl | 0.02 mg/kg | 10 mg/kg |  | 0.02 mg/kg | 82 mA | 0.1 mg/kg | 21 ms |  |  |  |  |  |  |  |  |
| CC(C)N(CCC(C(N)=O)(c1ccccc1)c1ccccn1)C(C)C (centres undefined) [DISOPYRAMIDE] | 0.2 mg/kg | 40 mg/kg | 17% | 0.03 mg/kg |  | 1 mg/kg |  | 26 ms |  |  |  | 73 mA |  |  |  |
| CN(CCOc1ccc(NS(C)(=O)=O)cc1)CCc1ccc(NS(C)(=O)=O)cc1 [DOFETILIDE] |  |  |  |  |  |  |  |  |  |  |  |  | 85 ms | 43 mA |  |
| O=C(NCC1CCCCN1)c1cc(OCC(F)(F)F)ccc1OCC(F)(F)F (centres undefined) [FLECAINIDE] | 12.8 mg/kg | 10 mg/kg | 74% | 1.8 mg/kg |  | 3 mg/kg |  |  | 30 mA |  |  |  |  |  | 5 ms |
